From ChEMBL document CHEMBL4627246, “Pyroglutamide-Based P2X7 Receptor Antagonists Targeting Inflammatory Bowel Disease” (J Med Chem, 2020)
Calls of active or inactive are those of the source. No cut-off for these calls is given here.

Columns and labels:
[1] = target: T1, P2X purinoceptor 7 (Homo sapiens) (UniProt Q99572); test: Antagonist activity at P2X7R in human THP1 cells assessed as inhibition of LPS and BzATP-induced ROS production at 10^-5 mol/L pretreated with compound followed by LPS/BzATP addition and measured up to 5 hrs by kinetic chemiluminescence based fluorometric analysis; assay type: cell-based; conditions: THP-1
T1 sequence (whole entry): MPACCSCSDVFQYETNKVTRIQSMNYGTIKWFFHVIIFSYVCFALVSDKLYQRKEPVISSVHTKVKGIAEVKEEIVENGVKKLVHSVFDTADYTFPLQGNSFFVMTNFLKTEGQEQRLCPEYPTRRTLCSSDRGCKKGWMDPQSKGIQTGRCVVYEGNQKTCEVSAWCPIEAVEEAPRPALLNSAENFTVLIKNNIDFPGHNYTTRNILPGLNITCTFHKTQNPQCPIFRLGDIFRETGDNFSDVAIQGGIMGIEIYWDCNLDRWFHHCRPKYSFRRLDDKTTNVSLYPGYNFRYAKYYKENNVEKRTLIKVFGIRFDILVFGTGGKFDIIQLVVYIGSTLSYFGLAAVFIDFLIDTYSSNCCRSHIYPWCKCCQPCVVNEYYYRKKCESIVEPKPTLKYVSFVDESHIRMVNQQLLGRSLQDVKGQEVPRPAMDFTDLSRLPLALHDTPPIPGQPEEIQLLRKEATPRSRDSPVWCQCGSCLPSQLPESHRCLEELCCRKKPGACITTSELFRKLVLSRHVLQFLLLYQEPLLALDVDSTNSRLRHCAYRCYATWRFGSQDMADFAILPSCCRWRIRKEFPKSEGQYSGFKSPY
Method in brief: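 PMA-differentiated THP-1 macrophages (10^5 cells) in RPMI 1640 + 10% FBS pretreated with antagonist at 10^-5 mol/L, then LPS 10 μmol/L plus BzATP 70 μmol/L at 37 °C, 5% CO2; horseradish peroxidase (50 μg/mL) and luminol (50 μM) mixture added, chemiluminescence read on a fluorometer; cell-free H2O2 serves as positive control.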

[2] = target: T1, P2X purinoceptor 7 (Homo sapiens); test: Antagonist activity at P2X7 receptor in human THP-1 cells assessed as inhibition of LPS and BzATP-induced IL-1beta production at 10^-6 mol/L pretreated with compound followed by LPS/BzATP addition and measured after 2 to 6 hrs by ELISA; assay type: cell-based; conditions: TDE = time-dependent effect
Method in brief: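 PMA (100nM)-differentiated THP-1 macrophages (RPMI 1640, 10% FCS), 10^6 cells, pretreated with antagonist at […], then challenged with LPS 10 μmol/L and BzATP 70 μmol/L at 37 °C, 5% CO2; IL1β measured by ELISA, including the 6 h point; mean ± SD, P<0.05 significant.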

[3] = target: T1, P2X purinoceptor 7 (Homo sapiens); test: Antagonist activity at P2X7 receptor in human THP-1 cells assessed as inhibition of LPS and BzATP-induced IL-1beta production at 10^-5 mol/L pretreated with compound followed by LPS/BzATP addition and measured after 2 to 6 hrs by ELISA; assay type: cell-based
Method in brief: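 THP-1 monocytes grown in RPMI 1640 + 10% FCS, differentiated to macrophages with PMA (100nM); 10^6 cells pretreated with antagonist at 10^-5 mol/L, then exposed to LPS 10 μmol/L plus BzATP 70 μmol/L at 37 °C, 5% CO2; IL1β quantified by ELISA in samples at 2, 4 and 6 h; mean ± SD, significance P<0.05.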

P2X purinoceptor 7 = target: T2, P2X purinoceptor 7 (Homo sapiens, UniProt Q99572); test: Displacement of [3H]-A804598 from human P2X7 expressed in human HEK293 cell membrane incubated for 1 hr by microplate scintillation counting method; assay type: cell membranes
T2 sequence (Q99572 whole entry): T1 sequence (whole entry)

[4] = target: T1, P2X purinoceptor 7 (Homo sapiens); test: Inhibition of human P2X7 expressed in human HEK293 cells assessed as reduction in BzATP-stimulated TO-PRO-3 incorporation at 10 uM preincubated with compound and TO-PRO-3 for 15 mins prior to BzATP addition and measured after 1 hr by Fluo-3AM dye based flow cytometry relative to control; assay type: cell-based
Method in brief: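 HEK-293 cells overexpressing human P2RX7 loaded with Fluo-3 AM, then incubated with TO-PRO-3 (large pore uptake) and propidium iodide (viability) plus compound (10⁻⁵ M single point) for 15 min before BzATP 100 µM. After 1 h, flow cytometry; percentage of Fluo-3/TO-PRO-3 double-positive cells calculated. Mean of n ≥ 2 with positive control.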

[5] = target: T1, P2X purinoceptor 7 (Homo sapiens); test: Antagonist activity at P2X7R in human THP1 cells assessed as inhibition of LPS and BzATP-induced cell death at 10^-6 mol/L pretreated with compound followed by LPS/BzATP addition and measured after 4 hrs by sytox green dye based flow cytometry; conditions: THP-1
[6] = target: T1, P2X purinoceptor 7 (Homo sapiens); test: Antagonist activity at P2X7R in human THP1 cells assessed as inhibition of LPS and BzATP-induced cell death at 10^-6 mol/L pretreated with compound followed by LPS/BzATP addition and measured after 6 hrs by sytox green dye based flow cytometry; conditions: THP-1
[7] = target: T1, P2X purinoceptor 7 (Homo sapiens); test: Antagonist activity at P2X7R in human THP1 cells assessed as inhibition of LPS and BzATP-induced ROS production at 10^-6mol/L pretreated with compound followed by LPS/BzATP addition and measured after 4 hrs by kinetic chemiluminescence based fluorometric analysis; assay type: cell-based; conditions: THP-1
Method in brief: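 Differentiated THP-1 macrophages (10^5 cells, RPMI 1640 + 10% FBS) pretreated with antagonist at 10^-6 mol/L before LPS (10 μmol/L) and BzATP (70 μmol/L), 37 °C, 5% CO2; ROS detected as luminol (50 μM)/horseradish peroxidase (50 μg/mL) chemiluminescence on a fluorometer; H2O2 without cells as positive control.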

[8] = Metabolic stability in human liver microsomes assessed as intrinsic clearance at 0.2 mg/ml incubated for 60 mins by UPLC/MS-MS analysis; assay type: ADME, Microsome; conditions: read-out: CLH
[9] = Metabolic stability in human liver microsomes assessed as half life at 0.2 mg/ml incubated for 60 mins by UPLC/MS-MS analysis; assay type: ADME, Microsome
[10] = Drug metabolism in mouse measured after 40 mins; assay type: ADME; conditions: read-out: Drug metabolism
Mus musculus [11] = test: Antiinflammatory activity against DSS-induced colitis C57BL/6J mouse model assessed as areas of normal colonic mucosa with straight and larger crypts on muscularis mucosa at 2.5 mg/kg, ip administered daily and measured after day 14 by hematoxylin and eosin staining based microscopic analysis; assay type: functional, organism-based
Method in brief: (§1)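 DSS colitis in WT mice: 3.8% DSS in drinking water days 1–5, then tap water for 10 days; compound 2.5 mg/kg given i.p. daily in 10% DMSO/PBS; cohorts of 10 mice per group, placebo as comparator; weight loss and clinical disease score tracked; colon sections at day 14 stained with H&E and histologically scored; data as mean ± SEM.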

Mus musculus [12] = test: Antiinflammatory activity against DSS-induced colitis C57BL/6J mouse model assessed as decrease in inflammation level in colon at 2.5 mg/kg, ip administered daily and measured after day 14 by hematoxylin and eosin staining based microscopic analysis; assay type: functional; conditions: 336 h; method in brief: as §1
[13] = Metabolic stability in human hepatocytes; assay type: ADME, cell-based, Hepatocyte
HEK293 = test: Cytotoxicity against human HEK293 cells assessed as reduction in cell viability at 10^-5 mol/L incubated for 72 hrs; assay type: cell-based; conditions: hek293, 72 h, 10 µM
Method in brief: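 Wild-type and P2RX7-transfected HEK293 cells exposed to compound for 72 hours; viability compared against untreated control.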

[14] = target: T3, P2X purinoceptor 1 (Homo sapiens) (UniProt P51575); test: Antagonist activity at P2X1 receptor in human platelet assessed as inhibition of thrombin-induced platelet aggregation at 10 '-5 to 10^-6 mol/L pretreated with compound and LPS/BzATP for 10 mins followed by thrombin addition and measured for 8 mins by aggregometry analysis; assay type: cell-based
T3 sequence (whole entry): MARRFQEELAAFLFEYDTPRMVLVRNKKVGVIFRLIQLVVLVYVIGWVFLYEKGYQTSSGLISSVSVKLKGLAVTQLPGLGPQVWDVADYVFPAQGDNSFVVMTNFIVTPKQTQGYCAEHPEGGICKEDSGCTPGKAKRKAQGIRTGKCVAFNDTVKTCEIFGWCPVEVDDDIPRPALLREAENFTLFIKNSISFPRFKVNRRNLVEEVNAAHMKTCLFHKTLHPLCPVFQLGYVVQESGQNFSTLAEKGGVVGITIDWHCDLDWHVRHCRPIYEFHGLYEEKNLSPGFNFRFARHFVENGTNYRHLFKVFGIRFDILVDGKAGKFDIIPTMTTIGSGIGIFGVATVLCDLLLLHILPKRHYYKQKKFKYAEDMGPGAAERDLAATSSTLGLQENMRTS

[15] = Solubility of compound in saline at 1mg/ml; assay type: physicochemical; conditions: buffer
[16] = target: T1, P2X purinoceptor 7 (Homo sapiens); test: Antagonist activity at P2X7R in human THP1 cells assessed as inhibition of LPS and BzATP-induced IL-1beta expression by measuring increase in proIL-1beta expression in cell supernatant extract at 10^-6 mol/L pretreated with compound followed by LPS/BzATP addition and measured after 6 hrs by Western blot analysis; assay type: cell-based; conditions: THP-1
[17] = target: T1, P2X purinoceptor 7 (Homo sapiens); test: Antagonist activity at P2X7R in human THP1 cells assessed as inhibition of LPS and BzATP-induced mature form of IL-1beta expression in cells supernatant at 10^-6 mol/L pretreated with compound followed by LPS/BzATP addition and measured after 2 to 6 hrs by Western blot analysis; assay type: cell-based; conditions: THP-1
[18] = target: T1, P2X purinoceptor 7 (Homo sapiens); test: Antagonist activity at P2X7R in human THP1 cells assessed as inhibition of LPS and BzATP-induced mature form of IL-1beta expression in whole cell extract at 10^-6 mol/L pretreated with compound followed by LPS/BzATP addition and measured after 2 to 6 hrs by Western blot analysis; assay type: cell-based; conditions: THP-1

Compound	inhibition [1]	inhibition [2]	inhibition [3]	IC50 (P2X purinoceptor 7) [nM]	Ki (P2X purinoceptor 7) [nM]	inhibition [4] [%]	microsomal CLint [8] [µL/min/mg]	half-life [9] [min]	metabolised at 40 min [10] [%]	Stability [13]	Activity (HEK293)	Activity [14]	solubility [15]	further results
CN1C(=O)CC[C@H]1C(=O)NCc1ccc(Cl)cc1Cl	Active	Tde	Active	862	176	100	3.6	619	5.1	Stable	–	–	–	inhibition [5]: Active; inhibition [6]: inactive; inhibition [7]: Active; Activity (Mus musculus [11]): Active; inhibition in vivo at 2.5 mg/kg (Mus musculus [12]): 42 to 50%
O=C(NCc1ccc(Cl)cc1Cl)[C@@H]1CCC(=O)N1c1ccoc1	Active	Tde	Active	422	86	85	630	2.9	99.9	Unstable	Non-Toxic	inactive	Insoluble	–
O=C(NCc1ccc(Cl)cc1Cl)[C@@H]1CCC(=O)N1c1ccco1	Active	Tde	Active	575	118	94	411	5.2	99.2	Unstable	Non-Toxic	inactive	Insoluble	–
O=C(NCc1cccc(C(F)(F)F)c1Cl)[C@@H]1CCC(=O)N1c1cccs1	Active	Tde	Active	218	44	100	530	3.8	99.7	Unstable	Non-Toxic	inactive	Insoluble	inhibition [16]: Active; inhibition [17]: Active; inhibition [18]: Active
